IMP-1 inhibitor: IMP-1 metallo-beta-lactamase inhibitors, primary screen, biochemical, epi-absorbance readout, Pseudomonas aeruginosa enzyme | purified IMP-1, nitrocefin hydrolysis, epi-absorbance fluorescence | actives 0.45% (n = 290,000) | metallo-beta-lactamase IMP-1 (Pseudomonas aeruginosa) | inhibition, % at 5.6 µM | AID 1556, 2009;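 active means inhibition above the mean plus 3 SD of all compounds in the same screening run, cut at about 4.5% in these data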;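 further: 0% = IMP-1 with DMSO and 100% = DMSO wells lacking enzyme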
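System: purified recombinant IMP-1 beta-lactamase. Medium: Zinc- and detergent-supplemented HEPES buffer, pH 7.1. Compound: one 5.6 µM dose […]. Schedule: 15 min preincubation plus 25 min reaction at 25 °C. Technique: Epi-absorbance fluorescence, 480 nm excitation, 530 nm emission.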
PHOSPHO1 block: PubChem AID 1565 | Phosphoethanolamine/phosphocholine phosphatase (Homo sapiens), Q8TCT1 | recombinant PHOSPHO1, absorbance phosphatase assay | inhibition, % at 13.3 µM | actives 1.1% (n = 290,000); in the data active means inhibition above about 60%
Target sequence (Q8TCT1 whole entry, looked up): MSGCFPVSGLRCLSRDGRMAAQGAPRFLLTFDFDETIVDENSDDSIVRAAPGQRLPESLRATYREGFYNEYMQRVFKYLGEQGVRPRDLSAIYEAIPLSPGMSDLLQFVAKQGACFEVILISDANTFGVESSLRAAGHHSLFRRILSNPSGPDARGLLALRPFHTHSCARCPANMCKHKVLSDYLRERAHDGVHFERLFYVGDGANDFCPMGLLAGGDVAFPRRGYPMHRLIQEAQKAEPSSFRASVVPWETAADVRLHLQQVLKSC
VIM-2 inhibitor: VIM-2 metallo-beta-lactamase inhibitors, primary screen, biochemical, epi-absorbance readout, Pseudomonas aeruginosa enzyme | inhibition, % at 5.6 µM | purified VIM-2, nitrocefin hydrolysis, epi-absorbance fluorescence | actives 0.89% (n = 290,000);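 active means inhibition above the mean of all tested compounds plus 3 SD, cutoff set per screening run, cut at about 7.5% in these data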;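 further: red hydrolysis product quenches plate fluorescence so inhibitors raise well fluorescence; 0% = enzyme with DMSO and 100% = DMSO without enzyme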
ASAP1 GAP inh: inhibitors of human ASAP1 ArfGAP activity, primary screen, biochemical, fluorescence polarization | inhibition, % at 16.5 µM | Arf-GAP with SH3 domain, ANK repeat and PH domain-containing protein 1 (Homo sapiens), … | ASAP1-stimulated ARF1 GTP hydrolysis, GDP FP detection | actives 0.19% (n = 360,000); in the data active means inhibition above about 25%;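 further: 0% = vehicle with enzyme and substrate and 100% = no enzyme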
Target sequence (Q9ULH1 325-724 limits assumed): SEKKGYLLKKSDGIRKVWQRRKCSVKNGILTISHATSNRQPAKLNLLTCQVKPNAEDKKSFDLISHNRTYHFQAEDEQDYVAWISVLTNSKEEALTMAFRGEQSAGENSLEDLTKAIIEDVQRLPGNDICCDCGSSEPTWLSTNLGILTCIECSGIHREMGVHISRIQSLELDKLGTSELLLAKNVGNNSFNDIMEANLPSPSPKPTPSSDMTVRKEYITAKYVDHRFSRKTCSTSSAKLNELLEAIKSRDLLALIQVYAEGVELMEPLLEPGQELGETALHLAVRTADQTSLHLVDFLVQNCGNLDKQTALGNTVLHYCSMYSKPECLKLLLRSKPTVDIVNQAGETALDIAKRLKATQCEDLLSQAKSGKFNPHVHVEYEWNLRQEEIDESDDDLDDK
Calb FLC: C. albicans growth inhibition with fluconazole, primary screen, CaCi-2 strain, Alamar Blue fluorescence. C. albicans CaCi-2 + fluconazole, 48 h. growth inhibition, % (test concentration not listed). actives 0.57% (n = 300,000). AID 1979, 2009;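 active means growth inhibition above about 58% in most replicates, limit read from the data, passing the limit was not always enough; inconclusive means exactly half the replicates above a set limit; inactive means most replicates below a set limit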;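 further: all wells also contain fluconazole at 8 µg/ml as a sub-toxic cotreatment; 0% = median of DMSO wells and 100% = median of geldanamycin control wells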
ARFGAP1 inhibitor: inhibitors of rat ARFGAP1 GAP activity, primary screen, biochemical, fluorescence polarization, GDP tracer; ADP-ribosylation factor GTPase-activating protein 1 (Rattus norvegicus), Q62848; Arfgap1-stimulated ARF1 GTP hydrolysis, GDP FP detection; inhibition, % at 16.5 µM; actives 0.26% (n = 360,000);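 active means inhibition above a per-plate limit, mean inhibition of low control wells plus 3 SD, cut at about 25% in these data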;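 further: 0% = DMSO wells with enzyme and 100% = wells lacking Arfgap1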
Target sequence (Q62848 1-136 limits assumed): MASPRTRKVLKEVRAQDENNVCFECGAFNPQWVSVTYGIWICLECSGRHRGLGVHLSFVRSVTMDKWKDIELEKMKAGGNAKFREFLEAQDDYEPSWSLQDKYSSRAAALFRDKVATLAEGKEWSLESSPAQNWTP
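system = rat Arfgap1 catalytic domain, aa 1-136 | technique = FP, GDP Alexa 633 tracer displaced from anti-GDP antibody, 620/688 nm | compound = one concentration, 16.5 µM, DMSO 1.26% | medium = HEPES-based buffer, pH 7.5 | timing = compound-enzyme preincubation 20 min, reaction 120 min, detection 60 min, 25 °C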
ASAP1 inh confirm: ASAP1 GAP activity inhibitors, confirmation, biochemical, fluorescence polarization, human, triplicate; shares compounds with ASAP1 GAP inh; inhibition, % at 16.5 µM; AID 624431, 2012; actives 37% (n = 620); ASAP1-stimulated Arf1 GTPase, GDP fluorescence polarization;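 active means mean inhibition over triplicates exceeds the hit threshold derived for the earlier primary screening run, cut at about 25% in these data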
ARFGAP1 inh conf: ARFGAP1 inhibitor hit confirmation, biochemical, fluorescence polarization, triplicate. actives 30% (n = 890). shares compounds with ARFGAP1 inhibitor. ARFGAP1-stimulated ARF1 GTP hydrolysis, GDP tracer FP. AID 651608, 2012. inhibition, % at 16.5 µM;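 active means average inhibition over triplicates above the hit cutoff set in the earlier primary screen, cut at about 25% in these data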;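 further: 0% = Arfgap1 plus ARF1-GTP with DMSO and 100% = wells lacking Arfgap1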
* hit, by the source's call. A selection: hits, their analogues and other compounds. The true share with any hit is near 2.6%.

How did CCN1C(=O)C(=C/C=C/c2ccco2)C(=O)N(CC)C1=S do in these assays?
IMP-1 inhibitor: 5.8*; PHOSPHO1 block: -16.1; VIM-2 inhibitor: -3.9; ASAP1 GAP inh: 28.1*; ARFGAP1 inhibitor: -1.9; ASAP1 inh confirm: 22.5

How did CC(C)N1C(=O)/C(=C/C=C/c2ccco2)C(=O)N(Cc2ccco2)C1=O do in these assays?
IMP-1 inhibitor: -1.1; PHOSPHO1 block: 26.2; VIM-2 inhibitor: -1.3; ASAP1 GAP inh: 14.3; Calb FLC: -2.3; ARFGAP1 inhibitor: 14.5

What do the screens show for `COP(=O)(OC)OC=C(Cl)Cl`?
ASAP1 GAP inh: -4.7; ARFGAP1 inhibitor: 2.1

Results for N#Cc1ccc(NC(=S)N2Cc3ccc(Br)cc3-n3nncc3C2)cc1 ?
ASAP1 GAP inh: 7.2; ARFGAP1 inhibitor: 2.4

What do the screens show for `CCOC(=O)[C@]12Cc3cc(C)ccc3[C@H]1N(C(C)C)C(=O)c1ccccc12`?
ASAP1 GAP inh: -18.9; ARFGAP1 inhibitor: -4.5

How did CCC(C)C1NC(=O)C(NC(=O)C(CC(C)C)N(C)C(=O)C2CCCN2C(=O)C(C)O)C(C)OC(=O)C(Cc2ccc(OC)cc2)N(C)C(=O)C2CCCN2C(=O)C(CC(C)C)NC(=O)[C@H](C)C(=O)[C@H](C(C)C)OC(=O)CC1O (some centres undefined) do in these assays?
ASAP1 GAP inh: 27.0*; ARFGAP1 inhibitor: 4.9; ASAP1 inh confirm: 3.1

What do the screens show for `COC(=O)C1C(OC(=O)c2ccccc2)CC2CCC1[N+]2(C)C` (centres undefined)?
ASAP1 GAP inh: 1.5; ARFGAP1 inhibitor: 0.4

How did C[C@H]1CNCCN1c1ccc(N2CC[C@@H](O)C2)c(C#N)c1 do in these assays?
ASAP1 GAP inh: -0.2; ARFGAP1 inhibitor: -1.9

How did Nc1c(C(=O)NCc2ccco2)c2nc3ccccc3nc2n1Cc1ccc(F)cc1 do in these assays?
IMP-1 inhibitor: 1.1; PHOSPHO1 block: -3.9; VIM-2 inhibitor: -0.4; ASAP1 GAP inh: 32.4*; Calb FLC: 8.5; ARFGAP1 inhibitor: -0.1; ASAP1 inh confirm: 14.2

How did CCOP(=O)(OCC)C(O)c1cccc([N+](=O)[O-])c1 (centres undefined) do in these assays?
IMP-1 inhibitor: -1.1; PHOSPHO1 block: 30.3; VIM-2 inhibitor: -2.8; ASAP1 GAP inh: 10.5; Calb FLC: inconclusive; ARFGAP1 inhibitor: 25.5*; ARFGAP1 inh conf: -1.4

Results for O=C(NCCN1CCC2(CC1)C(=O)NCN2c1ccccc1)c1ccccc1C(F)(F)F ?
ASAP1 GAP inh: 6.2; ARFGAP1 inhibitor: -3.2

Results for COCCCn1c(N)c(C(=O)NCCC(C)C)c2nc3ccccc3nc21 ?
IMP-1 inhibitor: -1.9; PHOSPHO1 block: 0.1; VIM-2 inhibitor: -1.1; ASAP1 GAP inh: 26.5*; Calb FLC: 9.7; ARFGAP1 inhibitor: 23.3; ASAP1 inh confirm: 8.8

What do the screens show for `CN(C)c1ccc(/C=C/c2cc[n+](C)c3ccccc23)cc1`?
IMP-1 inhibitor: -4.2; PHOSPHO1 block: -4.9; VIM-2 inhibitor: -2.5; ASAP1 GAP inh: 44.5*; ARFGAP1 inhibitor: 37.3*; ASAP1 inh confirm: 50.8*; ARFGAP1 inh conf: 49.2*

Results for O=C(O)c1cccc2c1NC(C(=O)O)C1CC(Sc3ccccc3[N+](=O)[O-])C(Cl)C21 (centres undefined) ?
IMP-1 inhibitor: 5.2*; PHOSPHO1 block: 62.1*; VIM-2 inhibitor: 2.2; ASAP1 GAP inh: 59.4*; ARFGAP1 inhibitor: 35.5*; ASAP1 inh confirm: 61.5*; ARFGAP1 inh conf: 86.7*

Results for O=c1[nH]c2cc(Cl)ccc2n1C1CCN(Cc2ccc(-c3nc4ccc(F)cc4nc3-c3ccccc3)cc2)CC1 ?
ASAP1 GAP inh: 18.1; ARFGAP1 inhibitor: 3.9

What do the screens show for `CC[n+]1c(/C=C/C=C/c2ccc(N(C)C)cc2)sc2ccccc21`?
IMP-1 inhibitor: -5.8; PHOSPHO1 block: 14.7; VIM-2 inhibitor: -4.7; ASAP1 GAP inh: 98.3*; Calb FLC: 102.4*; ARFGAP1 inhibitor: 106.9*; ASAP1 inh confirm: 122.8*; ARFGAP1 inh conf: 159.4*

Results for Nc1c(Br)cc2c3c(cccc13)-c1ccccc1-2 ?
ASAP1 GAP inh: 6.0; ARFGAP1 inhibitor: -12.2

Results for CN1CCN(Cc2cc(C(C)(C)C)c(O)c(C(C)(C)C)c2)CC1 ?
IMP-1 inhibitor: -3.1; PHOSPHO1 block: 20.4; VIM-2 inhibitor: -4.8; ASAP1 GAP inh: 7.1; Calb FLC: 0.0; ARFGAP1 inhibitor: 25.8*; ARFGAP1 inh conf: 6.2

Results for COc1cc2c(c(OC)c1OC)-c1ccc(SC)c(=O)cc1C(NC(C)=O)CC2 (centres undefined) ?
ASAP1 GAP inh: -8.8; ARFGAP1 inhibitor: -1.2

How did CN(C)c1ccc(/C=C/C=C/c2sc3ccccc3[n+]2C)cc1 do in these assays?
IMP-1 inhibitor: -4.6; PHOSPHO1 block: 6.3; VIM-2 inhibitor: -3.0; ASAP1 GAP inh: 80.2*; Calb FLC: 98.0*; ARFGAP1 inhibitor: 92.3*; ASAP1 inh confirm: 109.3*; ARFGAP1 inh conf: 127.4*

What do the screens show for `Cc1ccc(NC(=O)CN2C(=O)CN=C(c3ccccc3)c3cc(Cl)ccc32)cc1`?
IMP-1 inhibitor: -2.0; PHOSPHO1 block: 0.7; VIM-2 inhibitor: -1.9; ASAP1 GAP inh: 7.5; Calb FLC: -1.2; ARFGAP1 inhibitor: 2.6

How did CCOCCCn1c(N)c(C(=O)Nc2sc3c(c2C(=O)OC)CCCC3)c2nc3ccccc3nc21 do in these assays?
IMP-1 inhibitor: -3.3; PHOSPHO1 block: 28.3; VIM-2 inhibitor: -4.6; ASAP1 GAP inh: 33.5*; Calb FLC: 4.1; ARFGAP1 inhibitor: 25.3*; ASAP1 inh confirm: 14.1; ARFGAP1 inh conf: 3.8

How did S=C(NCCc1ccccc1)N1Cc2ccc(Br)cc2-n2nncc2C1 do in these assays?
ASAP1 GAP inh: 2.0; ARFGAP1 inhibitor: 25.8*; ARFGAP1 inh conf: 5.4

How did COc1ccc2nc(-c3ccc(CN4CCC(n5nnc6ccccc65)CC4)cc3)c(-c3ccccc3)nc2c1 do in these assays?
ASAP1 GAP inh: 0.0; ARFGAP1 inhibitor: 12.3

Results for Clc1cc(Cl)cc(CN2Cc3cc(Br)ccc3-n3nncc3C2)c1 ?
ASAP1 GAP inh: -20.4; ARFGAP1 inhibitor: -5.0
